Screening data: PubChem, The Scripps Research Institute Molecular Screening Center
CHO parental Ca – counter-screen: ATP calcium response change in parental CHO cells; 0.63% of 330,000 active; parental CHO-K1, ATP-induced calcium, Fluo-8 fluorescence; inhibition, % at 5.6 µM;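 active means inhibition above that plate's mean sample inhibition plus 3 SD, cut at about 26% in these data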;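 further: 0% = ATP-challenged DMSO wells and 100% = DMSO wells without ATP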
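Test system: untransfected parental CHO cell line; also added: ATP stimulus; dosing: 5.6 µM, single dose; signal: calcium-sensitive Fluo-8 fluorescence; measure: percent inhibition of ATP-evoked calcium rise, normalized to controls; benchmarks: low control ATP plus DMSO, high control DMSO only; replication: one well per compound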
OX1R antag-1 – blocks the human orexin 1 receptor. O43613. inhibition, % at 6.6 µM. 1.8% of 330,000 active. OX1R-expressing cells, FRET antagonist read-out; in the data active means inhibition mostly above about 38%, no sharp cut-off; inactive means mostly below about 40%;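 further: 0% = agonist challenge alone and 100% = reference antagonist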
Target sequence (O43613 whole entry, looked up): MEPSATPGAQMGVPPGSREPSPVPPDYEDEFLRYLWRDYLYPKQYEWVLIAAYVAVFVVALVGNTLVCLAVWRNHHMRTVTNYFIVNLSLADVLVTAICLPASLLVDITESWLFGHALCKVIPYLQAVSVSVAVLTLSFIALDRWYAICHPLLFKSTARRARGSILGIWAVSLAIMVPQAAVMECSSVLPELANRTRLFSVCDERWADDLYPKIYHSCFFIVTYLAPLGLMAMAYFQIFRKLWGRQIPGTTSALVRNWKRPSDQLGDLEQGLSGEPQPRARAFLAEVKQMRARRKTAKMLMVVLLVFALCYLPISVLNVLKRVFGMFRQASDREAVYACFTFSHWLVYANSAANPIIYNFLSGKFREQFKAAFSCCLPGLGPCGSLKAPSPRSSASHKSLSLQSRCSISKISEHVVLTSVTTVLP
OX1R antag-2 – blocks the human orexin 1 receptor; 0.43% of 330,000 active; O43613; AID 434989; CHO/OX1R cells, Fluo-8 calcium fluorescence, orexin A; inhibition, % at 5 µM;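 active means inhibition above its plate's threshold, mean inhibition of all tested compounds on the plate plus 3 SD, cut at about 37% in these data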;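 further: 0% = orexin A challenge wells and 100% = SB-334867-A antagonist wells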
CHO-K1 Ca ag – nonselective activator or artifact in parental CHO-K1 cells. activation, % at 3 µM. Fluo-8 calcium fluorescence; scaled to maximal ATP response, vehicle zero. 0.48% of 360,000 active; in the data active means activation above about 15%;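 further: untransfected CHO-K1 host cells lacking M1 receptor as counterscreen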
CHO-K1 Ca antag – nonselective inhibitor or artifact in parental CHO-K1 cells. ATP-induced calcium, Fluo-8 fluorescence. inhibition, % at 3 µM. 0.6% of 360,000 active;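 active means inhibition above a per-plate cutoff, the plate's mean sample inhibition plus 3 SD, cut at about 24% in these data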;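 further: 0% = DMSO plus EC80 ATP and 100% = DMSO alone without ATP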
CHO-K1 Ca PAM – nonselective activator or artifact in parental CHO-K1 calcium assay | 0.02% of 360,000 active | AID 602247 | ATP EC20, Fluo-8 calcium fluorescence; 0% at ATP EC20, 100% at ATP max | activation, % at 3 µM;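 active means activation above the run cutoff, the mean activation of all test compounds plus 3 SD, cut at about 40% in these data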;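 further: peak over basal fluorescence ratio in a 140 s read after ATP addition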
* hit, by the source's call; · = not tested or not shown. The list is not random: actives were taken first. Their share in the collection is about 2.9%.

SMILES	CHO parental Ca	OX1R antag-1	OX1R antag-2	CHO-K1 Ca ag	CHO-K1 Ca antag	CHO-K1 Ca PAM
Oc1c(Br)cc(Br)c(/C=N/n2c(-c3ccccc3)n[nH]c2=S)c1Br	-3	71*	3	3	3	3
COCC(=O)N1CCC(Oc2ccc(C(=O)N3C[C@@H]4CCC[C@H]3C4)cc2)CC1	·	·	·	0	24*	-13
CCC(=O)N(C)C[C@@H]1Oc2ncc(Br)cc2C(=O)N([C@H](C)CO)C[C@H]1C	·	·	·	0	-5	-3
COc1ccc(-c2cc(N)n(S(=O)(=O)c3c(F)c(F)c(F)c(F)c3F)n2)cc1OC	45*	19	24	0	1	16
CC(=O)Nc1ccc2nc(-c3ccc(Br)o3)[nH]c2c1	-4	18	-4	0	-3	8
CSc1ccc(Cn2c(C)c(C(=O)NCc3ccc(F)cc3)sc2=O)cc1	·	·	·	1	6	-4
CC(C)(C)c1cc[n+](-c2[nH]c(=O)sc2/C=N/NC(=O)c2ccccc2[O-])cc1	25	57*	7	0	0	-9
O=C(CNC(=O)C1CCCCC1)Nc1cc(Cl)ccc1Cl	-30	1	-11	-1	25*	-14
COc1ccc2ccccc2c1C(O)c1nccn1C (centres undefined)	-1	64*	-7	4	-7	17
CCCn1c(C(C)NC(=O)c2ccccc2)n[nH]c1=S (centres undefined)	-6	5	-3	17*	0	12
Cc1ccc2c(CSc3nnnn3C)cc(=O)oc2c1	-1	62*	-16	0	-11	13
CCn1ccnc1CNC(=O)c1ccc2oc(CCCc3ccccc3)nc2c1	-13	4	-15	6	-2	20
COc1cc(C(=O)Nc2cccc(-c3nc4cc(C)ccc4o3)c2)cc(OC)c1OC	-16	42	-16	1	1	8
O=C(O)C1CCCCC1C(=O)Nc1ccc(S(=O)(=O)N2CCOCC2)cc1 (centres undefined)	·	·	·	1	-11	4
N#Cc1sc(NCc2ccccn2)nc1Cl	0	9	-11	3	-7	-3
COc1ccccc1OCC(=O)OCC(=O)Nc1sccc1C(N)=O	-8	21	-10	12	-1	9
C[C@@H](C(=O)Nc1ccc2ccccc2c1)[C@@H]1C[C@@]1(C)[C@@H](NC(=O)c1ccccc1)c1ccccc1	-14	21	-19	0	-14	-2
Cc1cc(-c2nnc(CSc3nnc(NC(=O)c4ccc(C(C)(C)C)cc4)s3)o2)ccc1[N+](=O)[O-]	-8	15	4	0	3	-16
COc1ccc(NC(=S)NCCSc2ccc(Cl)cc2)c(OC)c1	-16	20	-15	0	24*	-2
S=c1[nH]c2cc(Br)cnc2[nH]1	-1	32	26	1	26*	-12
CCOC(=O)c1c(C)[nH]c(C(=O)Cn2nnc(-c3ccccc3Cl)n2)c1C	13	26	13	1	14	-4
Cc1cc(C)c2c(N)c(C(=O)N/N=C/c3ccccc3)sc2n1	-18	43*	-24	1	1	6
CC1(C(=O)NS(=O)(=O)C2CC2)CCCN(C(=O)C2(c3ccc(Cl)cc3)CCCC2)C1 (centres undefined)	·	·	·	0	-6	15
Cc1ccc(-c2cc(N)nc(-c3ccccc3)c2)cc1	-27	11	-23	-1	-17	-21
N#C/C(=C\c1coc2ccc(O)cc2c1=O)C(=O)Nc1nc2ccccc2s1	64*	65*	81*	58*	40*	-19
SMILES	CHO parental Ca	OX1R antag-1	OX1R antag-2	CHO-K1 Ca ag	CHO-K1 Ca antag	CHO-K1 Ca PAM
CCOc1cc(/C=C2\NC(=O)NC2=O)ccc1OC(C)C(=O)O (centres undefined)	-6	42*	-12	0	1	6
CC1=CC(C)(C)Nc2ccc(OC(=O)c3cccnc3)cc21	-12	16	-6	1	-11	29
C=CCn1c(SCC(=O)NCc2ccco2)nc2sc3c(c2c1=O)CCCC3	-17	19	-28	0	-15	-7
CC(C)(C)c1cc(C(=O)NNC(=O)Nc2cccc(Cl)c2)n(Cc2ccccc2)n1	6	5	-21	0	29*	-23
Cc1cc(C)n2nc(S(=O)(=O)N(CC(C)C)CC(C)C)nc2n1	-8	7	-9	0	25*	-8
Cc1[nH]c2ccccc2c1/C=N/NC(=O)c1cccc([N+](=O)[O-])c1	-3	28	-7	0	-8	7
O=C(OCC(=O)N1CCCCCC1)c1ccc(Cl)c(S(=O)(=O)N2CCCC2)c1	-12	14	-19	16*	17	-10
CC(C)Cn1c(SCC(=O)Nc2cc(Cl)c(Cl)cc2Cl)nc(O)cc1=O	-18	9	8	1	-7	4
COc1cc(C(=O)NCCNc2nc3c(C)c(C)ccc3cc2C#N)cc(OC)c1OC	-20	0	-24	0	-7	12
Nc1ncnc2c1ncn2[C@@H]1O[C@H](COP(=O)(O)OP(=O)(O)OP(=O)(O)O)[C@@H](O)[C@H]1O	-7	17	-4	37*	-1	5
COc1ccc(C(=O)N2CCN(S(=O)(=O)c3ccc(F)cc3)CC2)cc1OC	-2	8	-17	20*	9	7
Cc1cc(NC(=O)C(C)SCC(=O)OC(C)C(=O)Nc2ccc(F)cc2Cl)no1 (centres undefined)	-15	29	-19	0	-1	24
CCCCCCCCCn1c2c(c(=N)c3c1CCC3)CCCC2	·	·	·	12	38*	-2
COc1ccc2c3c(cccc13)C(=O)CC2	·	·	·	30*	19	-12
CCCCNC(=O)C1(C)CCCCN1C(=O)c1c(C)noc1C (centres undefined)	·	·	·	0	-6	12
CCCN(C(=O)Cc1csc(-c2ccccc2)n1)C1CCS(=O)(=O)C1 (centres undefined)	0	1	-9	1	2	6
Cc1ccccc1Cn1c(C)c(C(=O)NCc2cccc(Cl)c2)sc1=O	·	·	·	2	-11	14
COc1ccc(-c2c3c([nH]c(=S)c2C#N)CCC3)cc1	·	·	·	-1	26*	-4
CCCCCCCCCCCCCCCC[n+]1ccc(C(N)=O)cc1	98*	21	78*	0	2	21
O=C1NC(Cc2c[nH]c3ccccc23)C(=O)N1CCOc1ccc(F)cc1 (centres undefined)	-8	25	11	1	-13	15
